Assay [1] concerns the target T1, Kir3.1/Kir3.2 (Homo sapiens, UniProt P48051+P48549).
T1 sequence (P48549 whole entry): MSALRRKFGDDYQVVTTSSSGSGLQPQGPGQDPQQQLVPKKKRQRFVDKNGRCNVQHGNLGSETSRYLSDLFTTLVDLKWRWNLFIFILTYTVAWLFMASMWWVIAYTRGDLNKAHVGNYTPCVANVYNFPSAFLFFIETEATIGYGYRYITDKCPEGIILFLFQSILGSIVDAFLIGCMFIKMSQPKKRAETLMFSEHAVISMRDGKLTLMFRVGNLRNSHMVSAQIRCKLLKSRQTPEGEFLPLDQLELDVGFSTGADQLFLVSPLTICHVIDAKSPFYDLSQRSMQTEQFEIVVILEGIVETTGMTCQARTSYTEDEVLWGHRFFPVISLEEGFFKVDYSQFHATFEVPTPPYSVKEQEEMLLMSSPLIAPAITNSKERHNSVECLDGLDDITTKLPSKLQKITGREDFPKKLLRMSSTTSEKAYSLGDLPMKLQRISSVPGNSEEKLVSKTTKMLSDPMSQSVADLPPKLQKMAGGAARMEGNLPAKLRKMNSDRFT
T1 sequence (P48051 whole entry): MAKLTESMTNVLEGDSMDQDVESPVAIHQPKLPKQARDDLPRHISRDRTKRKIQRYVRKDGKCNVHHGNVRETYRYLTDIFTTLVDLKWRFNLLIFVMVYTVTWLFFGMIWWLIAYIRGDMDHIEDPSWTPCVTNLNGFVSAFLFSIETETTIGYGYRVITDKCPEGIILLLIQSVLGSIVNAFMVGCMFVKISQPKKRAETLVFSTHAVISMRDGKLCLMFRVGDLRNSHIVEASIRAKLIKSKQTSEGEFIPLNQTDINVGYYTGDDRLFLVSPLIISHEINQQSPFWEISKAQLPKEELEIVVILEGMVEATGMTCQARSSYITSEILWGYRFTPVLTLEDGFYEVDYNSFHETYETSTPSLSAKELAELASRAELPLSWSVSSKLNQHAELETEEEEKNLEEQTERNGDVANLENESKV
Kind of assay: Activation of GIRK1/2 (unknown origin) transfected in HEK293 cells after 4 mins by thallium flux-based fluorescence assay. The assay is classed as cell-based. A digest of the protocol:
(§1)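 Loaded with 0.5 μM Thallos-AM for ~60 min at room temperature in HEPES-buffered HBSS pH 7.4. Fluorescence read at 1 Hz, F/F0 minus vehicle, slope after stimulus. Potency from triplicates. Efficacy normalised to reference activator set at 100%.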

The target in assay [2] is T2, Kir3.1/Kir3.4 (Homo sapiens) (UniProt P48549+P48544). In words: Activation of GIRK1/4 (unknown origin) transfected in HEK293 cells at 20 uM after 4 mins by thallium flux-based fluorescence assay relative to ML297. In kind it is cell-based. The essentials:
(§2)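 Single-concentration thallium flux in HEK-293 cells stably expressing GIRK1/GIRK2 or GIRK1/GIRK4, loaded with 0.5 μM Thallos-AM for ~60 min at room temperature. 20 μM compound in 0.2% DMSO/HEPES-buffered HBSS (pH 7.4) added, followed 4 min later by a Tl2SO4 bicarbonate stimulus. Read-out is the slope of F/F0 after stimulus, vehicle-subtracted, expressed relative to reference activator.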

Assay [3] deals with T3, Kir3.1/Kir3.4 (Homo sapiens, UniProt P48544+P48549).
T3 sequence (P48549 whole entry): T1 sequence (P48549 whole entry)
T3 sequence (P48544 whole entry): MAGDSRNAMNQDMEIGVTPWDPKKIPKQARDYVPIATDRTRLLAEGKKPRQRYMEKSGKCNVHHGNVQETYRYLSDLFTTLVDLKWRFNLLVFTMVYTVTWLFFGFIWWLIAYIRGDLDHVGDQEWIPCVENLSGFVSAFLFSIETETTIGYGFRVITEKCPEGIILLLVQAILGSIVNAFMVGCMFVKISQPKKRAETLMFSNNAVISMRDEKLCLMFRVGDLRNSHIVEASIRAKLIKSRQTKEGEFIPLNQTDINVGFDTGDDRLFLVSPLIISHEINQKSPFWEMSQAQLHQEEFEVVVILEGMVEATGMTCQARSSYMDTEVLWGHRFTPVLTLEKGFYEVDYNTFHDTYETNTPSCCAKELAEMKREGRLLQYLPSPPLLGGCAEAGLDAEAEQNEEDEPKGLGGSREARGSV
In words: Activation of GIRK1/4 (unknown origin) transfected in HEK293 cells after 4 mins by thallium flux-based fluorescence assay. The assay is classed as cell-based. A digest of the protocol: (§3)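 Loaded with 0.5 μM Thallos-AM for ~60 min at room temperature in HEPES-buffered HBSS pH 7.4. Compounds (11-point, threefold dilutions) added 4 min before a thallium sulfate/bicarbonate stimulus. Fluorescence read at 1 Hz, F/F0 minus vehicle, slope after stimulus. Potency from triplicates. Efficacy normalised to reference activator set at 100%.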

Assay [4] concerns the target T4, Kir3.1/Kir3.2 (Homo sapiens) (UniProt P48549+P48051). In words: Activation of GIRK1/2 (unknown origin) transfected in HEK293 cells at 20 uM after 4 mins by thallium flux-based fluorescence assay relative to ML297. The assay is classed as cell-based. The essentials: as §2
The target of assay [5] is T4, Kir3.1/Kir3.2 (Homo sapiens). Kind of assay: Activation of GIRK1/2 (unknown origin) by cell-based thallium flux assay relative to control. A digest of the protocol: as §3
Assay [6] deals with T2, Kir3.1/Kir3.4 (Homo sapiens). In words: Activation of GIRK1/4 (unknown origin) by cell-based thallium flux assay relative to control. A digest of the protocol:
as §3

The target in assay [7] is T3, Kir3.1/Kir3.4. Kind of assay: Activation of GIRK1/4 (unknown origin) by cell-based thallium flux assay. The essentials: as §3
Assay [8] has as its target T1, Kir3.1/Kir3.2. Kind of assay: Activation of GIRK1/2 (unknown origin) by cell-based thallium flux assay. The essentials: as §1
Assay [9] has as its target T3, Kir3.1/Kir3.4. Kind of assay: Activation of recombinant human GIRK1/4 expressed in Xenopus oocytes by two-electrode voltage clamp method. The assay is classed as cell-based, Oocyte.
In assay [10] the target is T1, Kir3.1/Kir3.2. In words: Activation of recombinant human GIRK1/2 expressed in Xenopus oocytes by two-electrode voltage clamp method. The assay is classed as cell-based, Oocyte.

A value given as a limit tells only on which side of the number the result lay.

With `O=C(Cc1ccccc1Cl)Nc1cccc(Cl)c1`, the EC50 in assay [1] is > 10 µM. This compound also yielded an Efficacy in assay [2] of 22%.

With `O=C(Cc1ccccc1Cl)Nc1cccc(OC(F)F)c1`, the EC50 in [1] was > 10 µM. This compound came in with an Efficacy in assay [2] of 119%.

With `O=C(Cc1ccccc1Cl)Nc1ccc(C(F)(F)F)cc1`, the EC50 in assay [1] is > 10 µM; in [3], 2.1 µM. In assay [2], this compound registered an Efficacy of 20%.

For `CC(C)(C)c1cccc(NC(=O)Cc2ccccc2Cl)c1`, the Efficacy was determined as 44% in [4] and 76% in [2].

Consider `Cc1ccc(NC(=O)Nc2cccc(C#N)c2)cc1S(=O)(=O)N(C)C`, for which the Efficacy in assay [4] was determined as 83%; in assay [2] it was 29%.

Consider `Cc1ccc(NC(=O)Cc2ccccc2Cl)cc1S(=O)(=O)N(C)C`, for which the Efficacy in [5] stood at 110%; in assay [6] it was 104%. Moreover, the EC50 in assay [7] and in assay [8] was 1.1 µM throughout.

Turning to `O=C(Cc1ccccc1Cl)Nc1ccc(Cl)cc1`, the EC50 in assay [1] and in [3] was > 10 µM throughout.

Consider `Cc1ccc(NC(=O)Nc2ccc(Cl)cc2)cc1S(=O)(=O)N(C)C`, for which the Efficacy in assay [4] stood at 92%; in assay [2], 72%. Further, the values for the EC50 in [1] and in [3] were 3.3 µM and 2.8 µM, respectively.

Consider `Cc1ccc(NC(=O)Nc2ccccc2Cl)cc1S(=O)(=O)N(C)C`, for which the Efficacy came to 94% in assay [4] and 106% in assay [2]. For the same compound, the EC50 in assay [1] was found to be 2.7 µM; in assay [3], 6.8 µM.

As to `CN(C)S(=O)(=O)c1cccc(NC(=O)Cc2ccc(Cl)cc2)c1`, the Efficacy amounted to 71% in assay [5] and 64% in [6]. Also, the EC50 worked out at 2.2 µM in assay [7] and 2.3 µM in assay [8].

Consider `Cc1ccc(NC(=O)Nc2ccc(C(F)(F)F)cc2)cc1S(=O)(=O)N(C)C`, for which the Efficacy in assay [4] came to 26%. Moreover, the EC50 was 1.5 µM in assay [1] and > 10 µM in [3].

For `O=C(Cc1ccccc1Cl)Nc1cc(Cl)cc(C(F)(F)F)c1`, the EC50 in assay [1] and in assay [3] was > 10 µM each time.

With `Cc1ccc(NC(=O)Cc2ccc(F)cc2)cc1S(=O)(=O)N(C)C`, the Efficacy was 107% in assay [5] and 108% in assay [6]. Besides, the EC50 came out at 5.2 µM in [7] and 3.6 µM in assay [8].

In the case of `Cc1ccc(NC(=O)Nc2ccccc2F)cc1S(=O)(=O)N(C)C`, the results for the Efficacy in [4] and in assay [2] were 111% and 72%, respectively. Moreover, the figures for the EC50 in [1] and in assay [3] were 3.9 µM and 7.8 µM, respectively.

Turning to `Cc1ccc(NC(=O)Cc2ccccc2Br)cc1S(=O)(=O)N(C)C`, the figures for the Efficacy in assay [5] and in assay [6] were 108% and 114%, respectively. The compound also displayed an EC50 in [7] of 1.6 µM.

With `COc1ccc(OC)c(NC(=O)Nc2ccc(C)c(S(=O)(=O)N(C)C)c2)c1`, the EC50 in assay [1] and in assay [3] was > 10 µM throughout.

Take `C[C@@H]1O[C@@H](O[C@H]2[C@H](Oc3cc(O)c4c(c3)O[C@H](c3ccc(O)cc3)CC4=O)O[C@H](CO)[C@@H](O)[C@@H]2O)[C@H](O)[C@H](O)[C@H]1O` [NARINGIN]: the EC50 in [9] and in assay [10] was > 100 µM in each case.

For `CS(=O)(=O)c1cc(NC(=O)Cc2ccccc2Cl)ccc1F`, the EC50 in assay [1] and in assay [3] was > 10 µM in each case.

For the compound `Cc1ccc(NC(=O)Nc2ccc(C)c(S(=O)(=O)N(C)C)c2)cc1Cl`, the Efficacy in assay [4] came to 91%; in [2], 115%. For the same compound, the concentration giving a half-maximal response (EC50) in assay [1] amounted to 2.9 µM; in assay [3], 6.2 µM.

Regarding `Cc1ccc(NC(=O)Nc2ccccc2)cc1S(=O)(=O)N(C)C`, the Efficacy in assay [4] amounted to 94%; in assay [2], 100%.

Turning to `CN(C)S(=O)(=O)c1cccc(NC(=O)Cc2ccccc2Cl)c1`, the Efficacy in assay [5] was 55%; in assay [6] it was 123%. Further, the values for the EC50 in [7] and in [8] were 1.6 µM and 3.3 µM, respectively.

As to `O=C(Cc1ccccc1Cl)Nc1ccc(Cl)c(C(F)(F)F)c1`, in assay [1], the EC50 was > 10 µM. Moreover, the Efficacy in assay [2] was determined as 17%.

Consider `Cc1ccc(NC(=O)Nc2cccc(F)c2)cc1S(=O)(=O)N(C)C`, for which the Efficacy in assay [4] turned out to be 89%; in [2], 55%. Further, the EC50 in assay [1] amounted to 1.1 µM; in assay [3] it was 1.8 µM.

With `COc1ccc(NC(=O)Nc2ccc(C)c(S(=O)(=O)N(C)C)c2)cc1`, the Efficacy in [4] came out at 101%; in assay [2], 104%. Besides, the EC50 in [1] came out at 1.7 µM; in assay [3], 5.6 µM.

Regarding `Cc1cccc(NC(=O)Cc2ccccc2Cl)c1`, the EC50 in assay [1] and in assay [3] was > 10 µM throughout.

Source of the values: ChEMBL document CHEMBL2417534, “Discovery and SAR of a novel series of GIRK1/2 and GIRK1/4 activators” (Bioorg Med Chem Lett, 2013).
